KCNQ1 act = potentiates or activates the human KCNQ1 potassium channel; P51787; CHO-K1 KCNQ1, thallium flux FluxOR fluorescence; stronger effect = higher value; B-score at 10 µM; 310,000 compounds, 0.35% hits; AID 2648;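 active means fluorescence ratio B-score, a plate-corrected score, at least three library SD, with initial intensity B-score within 5 SD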
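Material: CHO-K1 cells stably expressing KCNQ1. Medium: assay buffer for compound exposure, DMSO matched across wells. Reagent: K+/Tl+ depolarizing stimulus. Compound dosing: single-concentration screen. Times: 37 °C overnight plating, 90-min dark dye load, 20-min compound pretreatment. Technique: FluxOR Tl+ flux fluorescence.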
KCNK3 block = human KCNK3 channel inhibition, primary screen | B-score at 10 µM | CHO-KCNK3 thallium flux, FluxOR fluorescence; stronger effect = lower value | AID 602410 | 340,000 compounds, 0.84% hits;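 active means B-score under library mean minus 4 SD, starting fluorescence ratio at most library mean plus 5 SD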;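 further: more negative B-score means stronger inhibition of thallium flux through KCNK3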
Target sequence (O14649 whole entry, looked up): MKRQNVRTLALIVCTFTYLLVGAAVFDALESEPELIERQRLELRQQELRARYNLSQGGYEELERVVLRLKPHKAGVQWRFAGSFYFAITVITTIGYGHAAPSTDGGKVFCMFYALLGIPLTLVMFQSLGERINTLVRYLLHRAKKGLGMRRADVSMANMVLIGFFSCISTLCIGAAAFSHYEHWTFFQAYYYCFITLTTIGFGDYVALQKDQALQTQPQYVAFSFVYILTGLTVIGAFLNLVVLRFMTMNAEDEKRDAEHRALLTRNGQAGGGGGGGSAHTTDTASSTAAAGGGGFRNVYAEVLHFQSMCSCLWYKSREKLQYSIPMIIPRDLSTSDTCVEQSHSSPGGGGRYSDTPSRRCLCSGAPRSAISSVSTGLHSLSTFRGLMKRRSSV
KCNK9 inh = inhibitors of human KCNK9 two-pore domain potassium channel; Q9NPC2; HEK293 KCNK9, FluxOR thallium flux fluorescence; stronger effect = lower value; B-score at 10 µM; 310,000 compounds, 1.2% hits;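 active means ratio B-score over 3 SD below the library mean, with starting fluorescence within 5 SD of its mean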;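 further: negative B-score means less thallium flux so channel inhibition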
hERG protect = hERG (human) protection from proarrhythmic block | AID 1511 | 310,000 compounds, 0.51% hits | activation (rescue from dofetilide block), less the hit threshold, % at 10 µM | Q12809 | CHO-hERG, FluxOR thallium flux, dofetilide IC70 present;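 active means activation above the mean of controls blocked by dofetilide plus 5 SD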;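 further: thallium influx through hERG after potassium depolarization seen as dye fluorescence rise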
KCNQ1 inh = blocks the human KCNQ1 potassium channel; AID 2642; P51787; CHO-K1 KCNQ1, FluxOR thallium flux fluorescence; stronger effect = higher value; 310,000 compounds, 1.3% hits; B-score at 10 µM;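 active means compounds whose thallium flux B-score, printed positive for inhibition, exceeds three library SD while starting fluorescence stays within three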;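 further: channel opened by potassium depolarization with thallium stimulus after 20 min compound exposure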
Each line names hits and unclear results; the compound was inactive in the other large screens. A selection: hits, their analogues and other compounds. The true share with any hit is near 3.1%.

O=C(Nc1ccc(C(=O)Oc2ccccc2)c(O)c1)c1ccccc1	KCNK9 inh -7.21
COc1cccc2sc(Nc3nc(-c4cc5ccccc5oc4=O)cs3)nc12	KCNK9 inh -7.31
Cc1noc(C)c1COc1ccccc1C(=O)NNC(=O)C(C)Oc1ccccc1F (stereo not drawn)	none
Cc1ccc(/C(=N/Nc2nc3ccccc3s2)C2=C(O)c3ccccc3C2=O)cc1	KCNQ1 inh 10
C=CCn1c2ccccc2c2nnc(SCN3C(=O)c4ccccc4C3=O)nc21	KCNQ1 inh 6
CN(Cc1ccc(Cl)c(Cl)c1)C(=O)C1CSC2(C)CCC(=O)N12 (stereo not drawn)	none (no result: KCNQ1 act, KCNK9 inh, hERG protect, KCNQ1 inh)
COc1cc(N)c(Cl)cc1C(=O)OCC(=O)NCc1cccs1	none (no result: KCNQ1 act, KCNK9 inh, hERG protect, KCNQ1 inh)
O=C(Oc1ccc(Br)cc1C(=S)N1CCOCC1)c1ccccc1	KCNK9 inh -8.01
CCN(CC)CC(C)CNC(=O)CN1C(=O)CSc2ccc(S(=O)(=O)N3CCOCC3)cc21 (stereo not drawn)	none
Fc1ccc(C(c2ccc(F)cc2)N2CCN(C/C=C/c3ccccc3)CC2)cc1	KCNQ1 inh 8
CN(C)S(=O)(=O)c1cc(NC(=O)CSc2nn(-c3ccc(Cl)cc3)c(=S)s2)ccc1Cl	none
Cc1nc(-c2ccc(S(=O)(=O)Nc3ccc(Br)cc3Cl)s2)cs1	none
CN(C)CCCn1c(N)c(S(=O)(=O)c2ccccc2)c2nc3ccccc3nc21	none
c1ccc2c(c1)nc(N1CCCCC1)c1ccccc12	none
C=C1c2ccccc2S(=O)(=O)N(Cc2ccccc2)C1COCc1ccccc1 (stereo not drawn)	KCNK9 inh -6.9
Oc1cccc(/C=N/N(Cc2ccccc2)c2ccccc2)c1	KCNK9 inh -7.19, KCNQ1 inh 6
CC(=O)Nc1sc(N/N=C/c2ccc(C)cc2)nc1-c1ccc(C)cc1	none
Cc1ccc(NC(=O)C2CCN(S(=O)(=O)c3cc([N+](=O)[O-])ccc3Cl)CC2)nc1	none (no result: KCNQ1 act, KCNK9 inh, hERG protect, KCNQ1 inh)
Cc1ccc(Oc2c(C(N)=O)cc([N+](=O)[O-])cc2[N+](=O)[O-])cc1	KCNQ1 inh 6
CC1CN(S(=O)(=O)c2ccc(-c3nc4ccccc4s3)cc2)CC(C)O1 (stereo not drawn)	hERG protect 4.6
Cn1c(NC(=O)c2ccccc2)cc(=O)n(C)c1=O	none
CC(=O)OCCn1c2nc(=O)[nH]c(=O)c-2nc2cc(C)c(C)cc21	KCNQ1 inh 37
CCCN(c1ccccc1F)S(=O)(=O)c1cc(-c2cc(C)no2)ccc1OC	KCNK9 inh -7.77
O=C1NC(=O)/C(=C/c2cc3c(cc2Br)OCO3)S1	hERG protect 7.0
CN(C)c1ccc(CNC(=O)CCNS(=O)(=O)c2cc(Br)cnc2N)cc1	none
Cc1ccc(OCC(=O)N/N=C/c2cc([N+](=O)[O-])ccc2N2CCCCC2)cc1	KCNK9 inh -7.4
O=C(CSc1nnc(Nc2ccccc2)s1)NC1CC1	none (no result: KCNQ1 act, KCNK9 inh, hERG protect, KCNQ1 inh)
O=C(COC(=O)Cc1ccccc1F)NCCNC(=O)COC(=O)Cc1ccccc1F	none
COC(=O)c1ccc(C(c2c(C)n(C)n(-c3ccccc3)c2=O)c2c(C)n(C)n(-c3ccccc3)c2=O)cc1	none
c1ccc2c(c1)CCN(c1ncnc3c1[nH]c1ccccc13)C2	KCNK3 block -8.71, KCNQ1 inh 11
C/C(=N/Nc1nc(-c2ccccc2F)nc2ccccc12)c1ccccc1O	KCNK9 inh -7.28, KCNQ1 inh 7
Cc1cccn2c(=O)c(/C=C(\C#N)C(=O)NCc3ccccc3)c(N3CCC(C(N)=O)CC3)nc12	none
O=c1c2ccccc2nc(-c2cccc(Cl)c2)n1O	KCNQ1 act 13, hERG protect 22.8
O=[N+]([O-])c1cc(Cl)cc(/C=N/NC(=S)Nc2ccc(S(=O)(=O)N3CCOCC3)cc2)c1O	KCNQ1 inh 8
CC(OC(=O)c1cc2c(ccc3ccccc32)oc1=O)c1nc2ccccc2s1 (stereo not drawn)	KCNQ1 inh 9
O=C(CSc1nc2cc(Cl)ccc2s1)NC1CCCc2ccccc21 (stereo not drawn)	KCNK9 inh -7.82
O=C(NCc1ccccc1C(F)(F)F)c1cccc2c1C(=O)c1ccc(N3CCCCC3)cc1S2(=O)=O	none (no result: KCNQ1 act, KCNK9 inh, hERG protect, KCNQ1 inh)
CC1CC(C)CN(C(=O)C2CCN(S(=O)(=O)c3cccc4cccnc34)CC2)C1 (stereo not drawn)	none
Oc1ccc(Nc2nc(NCC3CCCO3)c3ccccc3n2)cc1 (stereo not drawn)	none
COC(=O)C1=C(COc2ccc(F)cc2)NC(=O)NC1c1ccc(C)cc1C (stereo not drawn)	hERG protect 7.4
Cc1cccc(-c2noc(CCC(=O)N3CCN(c4cc(C)ccc4C)CC3)n2)c1	KCNK3 block -9.77 (no result: KCNQ1 act, KCNK9 inh, hERG protect, KCNQ1 inh)
O=C1/C(=C/Nc2ccc3c(c2)OCO3)CCc2ccccc21	KCNQ1 inh 6
CN(C)S(=O)(=O)c1ccc(N2CCCC2)c(C(=O)N2CCC(C(N)=O)CC2)c1	none
CC(=O)N(c1nnc(-c2cccc(C)c2)s1)C1CCCC1	none
CCc1ccc(C2=CC(c3cc(Br)ccc3F)n3ncnc3N2)cc1 (stereo not drawn)	KCNK3 block -8.89 (no result: KCNQ1 act, KCNK9 inh, hERG protect, KCNQ1 inh)
CCCC(=O)Nc1cc(C)c(NC(=O)c2ccccn2)cn1	none
COc1ccc2[nH]c(C(=O)O)c(NS(=O)(=O)c3ccc(C)cc3C)c2c1	none
O=C(NNC(=O)c1ccccc1O)c1ccc(NS(=O)(=O)c2ccc(F)c(F)c2)cc1	KCNQ1 inh 6
COc1ccc(NC(=O)c2cc(-c3cc(OC)c(OC)c(OC)c3)nc3ccccc23)cc1OC	none
COc1ccc(S(=O)(=O)N(Cc2ccccc2)c2ccccc2C(=O)Nc2ccccc2C(=O)NCc2ccco2)cc1	KCNK9 inh -6.95
O=C(N/N=C/c1cccc(Br)c1)c1ccc(Cn2cc(Br)cn2)o1	KCNK9 inh -7.47
Cc1cc(/C=C2\C(=N)N3C(SCc4ccccc4)=NSC3=NC2=O)c(C)n1Cc1ccccc1	none
COC(=O)[C@@]12CCCN1[C@H](c1ccc(-c3cccc(Cl)c3)cc1)[C@H]1C(=O)N(C)C(=O)[C@H]12	KCNK9 inh -7.1
CCOC(=O)/C(C#N)=C/c1ccc(SC)cc1	hERG protect 42
Cc1ccccc1/C=N/Nc1nc2ccccc2c(=O)n1O	none
COC(=O)c1cc(S(=O)(=O)N2CCN(c3ccc(OC)cc3)CC2)cn1C	none
COc1ccccc1C(CC(=O)Nc1nccs1)c1ccco1 (stereo not drawn)	none
COC(=O)C[C@H]1c2cc(F)ccc2S(=O)(=O)N1Cc1ccccc1	none
COc1ccc(-c2cc(C(=O)OCC(=O)c3ccc(C)c([N+](=O)[O-])c3)c3ccccc3n2)cc1	none
COc1ccc(CN2C(=O)c3c(c(C)n(C)c3C)C2C(=O)NC2CCC(C)CC2)cc1 (stereo not drawn)	none
CCc1nnc(NC(=O)c2cccc(S(=O)(=O)N3CCN(c4ccccc4)CC3)c2)s1	hERG protect 5.5
O=c1c2ccccc2[nH]c(=S)n1CCC1=CCCCC1	KCNQ1 act 26, hERG protect 10.6
CN1C(=O)c2cccc3c(N(C)C)ccc(c23)C1=O	KCNQ1 inh 6
C=CCc1c(C)nc(-c2ccccc2)nc1N/N=C/c1ccccc1	KCNQ1 inh 6
COC(=O)Cn1c2c(c3cc(C)ccc31)CCCC2NC(C)c1ccccc1 (stereo not drawn)	hERG protect 4.9
Cc1cc(C(=O)COC(=O)CNC(=O)c2ccco2)c(C)n1Cc1ccco1	none
CCc1nc2ccccc2c(C(=O)OCC(=O)Nc2cccc(S(=O)(=O)N3CCOCC3)c2)c1C	KCNK3 block -9.03
O=C(Nc1ccccc1N1CCN(C(=O)c2ccccc2)CC1)c1cc2ccccc2o1	KCNK3 block -9.7 (no result: KCNQ1 act, KCNK9 inh, hERG protect, KCNQ1 inh)
